Key:
[1] = target: Serine/threonine-protein kinase tousled-like 1 (Homo sapiens) (UniProt Q9UKI8); assay: Binding affinity to wild-type human partial length TLK1 (K447 to A754 residues) expressed in Escherichia coli BL21 at 1 uM by Kinomescan method relative to control
[2] = target: Calcium/calmodulin-dependent protein kinase type 1B (Homo sapiens) (UniProt Q6P2M8); assay: Binding affinity to wild-type human partial length CAMK1B (W9 to A311 residues) expressed in HEK293 cells at 1 uM by Kinomescan method relative to control; format: cell-based
[3] = target: Mitogen-activated protein kinase kinase kinase 11 (Homo sapiens) (UniProt Q16584); assay: Binding affinity to wild-type human partial length MLK3 (I77 to W399 residues) expressed in Escherichia coli BL21 at 1 uM by Kinomescan method relative to control
[4] = system: Phosphatidylinositol 4,5-bisphosphate 3-kinase catalytic subunit alpha isoform (Homo sapiens), P42336 [I800L]; assay: Binding affinity to human partial length PIK3CA I800L mutant (R108 to N1068 residues) expressed in HEK293 cells at 1 uM by Kinomescan method relative to control; format: cell-based
[5] = target: Mitogen-activated protein kinase 15 (Homo sapiens) (UniProt Q8TD08); assay: Binding affinity to wild-type human partial length ERK8 (M1 to P437 residues) expressed in Escherichia coli BL21 at 1 uM by Kinomescan method relative to control
[6] = target: Macrophage-stimulating protein receptor (Homo sapiens) (UniProt Q04912); assay: Binding affinity to wild-type human partial length MST1R (I1057 to L1363 residues) expressed in Escherichia coli BL21 at 1 uM by Kinomescan method relative to control
[7] = target: Atypical kinase COQ8B, mitochondrial (Homo sapiens) (UniProt Q96D53); assay: Binding affinity to wild-type human full length ADCK4 (M1 to S544 residues) expressed in Escherichia coli BL21 at 1 uM by Kinomescan method relative to control
[8] = target: Cyclin-dependent kinase 2 homolog (Plasmodium falciparum (isolate 3D7)) (UniProt P61075); assay: Binding affinity to wild-type Plasmodium falciparum full length PK5 (M1 to N288 residues) expressed in HEK293 cells at 1 uM by Kinomescan method relative to control; format: cell-based
[9] = target: 5'-AMP-activated protein kinase catalytic subunit alpha-1 (Homo sapiens) (UniProt Q13131); assay: Binding affinity to wild-type human partial length AMPK alpha1 (M1 to E306 residues) expressed in Escherichia coli BL21 at 1 uM by Kinomescan method relative to control
Summary of the method: (§1)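 Kinome-wide competition binding panel run by an outside provider, with each compound tested at a single concentration. Activity is read against the kinase panel.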

[10] = target: Serine/threonine-protein kinase TBK1 (Homo sapiens) (UniProt Q9UHD2); assay: Binding affinity to wild-type human full length TBK1 (M1 to L729 residues) expressed in HEK293 cells at 1 uM by Kinomescan method relative to control; format: cell-based
Aurora kinase B = Aurora kinase B (Homo sapiens, UniProt Q96GD4); assay: Binding affinity to wild-type human partial length AURKB (D25 to A303 residues) expressed in HEK293 cells at 1 uM by Kinomescan method relative to control; format: cell-based
[11] = target: BMP-2-inducible protein kinase (Homo sapiens) (UniProt Q9NSY1); assay: Binding affinity to wild-type human partial length BIKE (S34 to N329 residues) expressed in Escherichia coli BL21 at 1 uM by Kinomescan method relative to control
[12] = target: Ribosomal protein S6 kinase alpha-4 (Homo sapiens) (UniProt O75676); assay: Binding affinity to wild-type human partial length N-terminal RPS6KA4 kinase domain 1 expressed in Escherichia coli BL21 at 1 uM by Kinomescan method relative to control
[13] = target: Leucine-rich repeat serine/threonine-protein kinase 2 (Homo sapiens, UniProt Q5S007); assay: Binding affinity to wild-type human partial length LRRK2 (H970 to E2527 residues) expressed in HEK293 cells at 1 uM by Kinomescan method relative to control; format: cell-based
[14] = target: Cyclin-dependent kinase 11A (Homo sapiens) (UniProt Q9UQ88); assay: Binding affinity to wild-type human partial length CDC2L2 (D391 to K730 residues) expressed in Escherichia coli BL21 at 1 uM by Kinomescan method relative to control
[15] = target: Cyclin-dependent kinase 13 (Homo sapiens) (UniProt Q14004); assay: Binding affinity to wild-type human partial length CDC2L5 (H675 to S1054 residues) expressed in HEK293 cells at 1 uM by Kinomescan method relative to control; format: cell-based
[16] = system: Receptor-type tyrosine-protein kinase FLT3 (Homo sapiens), P36888 [UNDEFINED MUTATION]; assay: Binding affinity to human partial length FLT3 ITD/F691L double mutant expressed in Escherichia coli BL21 at 1 uM by Kinomescan method relative to control
[17] = target: Dual specificity tyrosine-phosphorylation-regulated kinase 1A (Homo sapiens) (UniProt Q13627); assay: Binding affinity to wild-type human partial length DYRK1A (H129 to S509 residues) expressed in HEK293 cells at 1 uM by Kinomescan method relative to control; format: cell-based
[18] = target: Tyrosine-protein kinase JAK2 (Homo sapiens) (UniProt O60674); assay: Binding affinity to wild-type human partial length JAK2 JH1 catalytic domain (A829 to G1132 residues) expressed in HEK293 cells at 1 uM by Kinomescan method relative to control; format: cell-based
[19] = target: Aurora kinase C (Homo sapiens) (UniProt Q9UQB9); assay: Binding affinity to wild-type human full length AURKC (M1 to S275 residues) expressed in Escherichia coli BL21 at 1 uM by Kinomescan method relative to control
[20] = target: Serine/threonine-protein kinase Nek4 (Homo sapiens) (UniProt P51957); assay: Binding affinity to wild-type human full length NEK4 (M1 to F841 residues) expressed in HEK293 cells at 1 uM by Kinomescan method relative to control; format: cell-based; summary of the method: as §1
[21] = target: Serine/threonine-protein kinase TNNI3K (Homo sapiens) (UniProt Q59H18); assay: Binding affinity to wild-type human full length TNNI3K (M1 to S835 residues) expressed in Escherichia coli BL21 at 1 uM by Kinomescan method relative to control; summary of the method: as §1
[22] = target: Epidermal growth factor receptor (Homo sapiens) (UniProt P00533); assay: Binding affinity to wild-type human partial length EGFR (R669 to V1011 residues) expressed in Escherichia coli BL21 at 1 uM by Kinomescan method relative to control
[23] = target: Phosphatidylinositol 5-phosphate 4-kinase type-2 beta (Homo sapiens) (UniProt P78356); assay: Binding affinity to wild-type human full length PIP5K2B (M1 to T416 residues) expressed in Escherichia coli BL21 at 1 uM by Kinomescan method relative to control; summary of the method: as §1
[24] = target: Serine/threonine-protein kinase PLK3 (Homo sapiens) (UniProt Q9H4B4); assay: Binding affinity to wild-type human partial length PLK3 (A42 to L334 residues) expressed in HEK293 cells at 1 uM by Kinomescan method relative to control; format: cell-based
Chain of Serine/threonine-protein kinase PLK3 (Homo sapiens) (Q9H4B4 whole entry, looked up, the tested form may be a part): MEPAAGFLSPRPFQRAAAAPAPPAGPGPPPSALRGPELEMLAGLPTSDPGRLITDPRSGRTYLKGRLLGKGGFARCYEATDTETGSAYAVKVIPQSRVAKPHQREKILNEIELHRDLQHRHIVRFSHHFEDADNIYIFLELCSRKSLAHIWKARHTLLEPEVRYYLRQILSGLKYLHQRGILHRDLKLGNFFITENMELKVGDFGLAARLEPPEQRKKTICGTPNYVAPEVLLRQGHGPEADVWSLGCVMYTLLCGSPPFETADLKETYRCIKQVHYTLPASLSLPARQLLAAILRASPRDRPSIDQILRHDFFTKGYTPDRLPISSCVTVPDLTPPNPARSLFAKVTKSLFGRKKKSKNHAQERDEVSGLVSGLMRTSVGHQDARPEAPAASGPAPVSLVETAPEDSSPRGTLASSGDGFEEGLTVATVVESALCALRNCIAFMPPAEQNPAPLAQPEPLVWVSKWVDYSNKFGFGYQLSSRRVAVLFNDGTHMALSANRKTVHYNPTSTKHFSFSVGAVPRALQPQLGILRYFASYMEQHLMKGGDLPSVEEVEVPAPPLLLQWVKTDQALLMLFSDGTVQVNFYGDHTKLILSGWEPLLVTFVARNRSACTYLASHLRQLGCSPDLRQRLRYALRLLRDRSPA

Chain of Serine/threonine-protein kinase TNNI3K (Homo sapiens) (Q59H18 whole entry, the tested form may be a part): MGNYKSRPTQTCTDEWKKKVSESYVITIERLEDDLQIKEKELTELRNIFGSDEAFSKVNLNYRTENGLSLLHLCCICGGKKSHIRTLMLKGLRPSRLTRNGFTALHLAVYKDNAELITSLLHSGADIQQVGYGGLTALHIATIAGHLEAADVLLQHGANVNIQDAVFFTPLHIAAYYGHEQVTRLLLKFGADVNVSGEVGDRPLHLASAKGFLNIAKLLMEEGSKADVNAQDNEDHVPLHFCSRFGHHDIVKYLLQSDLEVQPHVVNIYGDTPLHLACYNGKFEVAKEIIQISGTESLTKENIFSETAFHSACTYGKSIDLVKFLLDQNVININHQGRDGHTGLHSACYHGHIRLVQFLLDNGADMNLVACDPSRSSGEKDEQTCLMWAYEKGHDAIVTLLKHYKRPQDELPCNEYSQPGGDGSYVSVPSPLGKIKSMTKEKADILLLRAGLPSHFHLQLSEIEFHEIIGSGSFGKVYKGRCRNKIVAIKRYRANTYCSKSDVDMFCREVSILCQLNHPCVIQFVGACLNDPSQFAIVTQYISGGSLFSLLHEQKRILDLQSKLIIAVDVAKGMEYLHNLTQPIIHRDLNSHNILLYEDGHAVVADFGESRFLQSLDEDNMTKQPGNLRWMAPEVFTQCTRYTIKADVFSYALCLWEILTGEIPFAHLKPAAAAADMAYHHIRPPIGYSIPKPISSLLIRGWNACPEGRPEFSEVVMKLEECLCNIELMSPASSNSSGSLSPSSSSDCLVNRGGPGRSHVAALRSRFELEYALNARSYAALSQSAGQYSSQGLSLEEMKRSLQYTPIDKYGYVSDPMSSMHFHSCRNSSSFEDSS
Chain of Serine/threonine-protein kinase TBK1 (Homo sapiens) (Q9UHD2 whole entry, the tested form may be a part): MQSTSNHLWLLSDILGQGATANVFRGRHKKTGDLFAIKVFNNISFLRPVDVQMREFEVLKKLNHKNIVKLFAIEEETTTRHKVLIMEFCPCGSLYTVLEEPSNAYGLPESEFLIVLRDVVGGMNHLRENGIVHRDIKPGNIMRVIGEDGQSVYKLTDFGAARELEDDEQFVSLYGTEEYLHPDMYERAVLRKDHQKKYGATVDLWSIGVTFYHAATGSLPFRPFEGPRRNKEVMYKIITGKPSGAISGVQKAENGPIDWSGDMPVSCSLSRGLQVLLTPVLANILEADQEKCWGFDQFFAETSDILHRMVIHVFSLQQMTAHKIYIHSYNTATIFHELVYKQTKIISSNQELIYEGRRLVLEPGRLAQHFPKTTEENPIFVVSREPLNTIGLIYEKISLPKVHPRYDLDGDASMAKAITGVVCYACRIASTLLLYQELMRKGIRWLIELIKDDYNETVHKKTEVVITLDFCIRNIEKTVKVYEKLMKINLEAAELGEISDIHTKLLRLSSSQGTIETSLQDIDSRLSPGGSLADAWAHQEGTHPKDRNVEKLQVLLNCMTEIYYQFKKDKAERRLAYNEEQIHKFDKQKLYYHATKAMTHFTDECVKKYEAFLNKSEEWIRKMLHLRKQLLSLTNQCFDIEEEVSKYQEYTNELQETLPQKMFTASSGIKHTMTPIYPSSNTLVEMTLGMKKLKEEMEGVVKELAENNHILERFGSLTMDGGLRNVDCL
Chain of Atypical kinase COQ8B, mitochondrial (Homo sapiens) (Q96D53 whole entry, the tested form may be a part): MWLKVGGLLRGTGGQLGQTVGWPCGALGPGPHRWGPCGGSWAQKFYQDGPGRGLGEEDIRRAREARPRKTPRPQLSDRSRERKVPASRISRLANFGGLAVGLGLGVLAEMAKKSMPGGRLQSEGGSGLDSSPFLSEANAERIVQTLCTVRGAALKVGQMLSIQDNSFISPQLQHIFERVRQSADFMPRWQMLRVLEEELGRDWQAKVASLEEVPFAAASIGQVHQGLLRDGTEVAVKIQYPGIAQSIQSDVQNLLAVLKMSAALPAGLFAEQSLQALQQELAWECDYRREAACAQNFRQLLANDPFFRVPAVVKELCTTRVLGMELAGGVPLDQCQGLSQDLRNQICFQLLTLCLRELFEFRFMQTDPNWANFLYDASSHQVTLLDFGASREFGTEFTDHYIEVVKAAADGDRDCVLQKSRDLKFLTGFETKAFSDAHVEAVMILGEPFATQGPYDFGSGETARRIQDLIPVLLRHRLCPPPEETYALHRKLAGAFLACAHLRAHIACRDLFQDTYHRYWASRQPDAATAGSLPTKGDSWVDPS
Chain of Calcium/calmodulin-dependent protein kinase type 1B (Homo sapiens) (Q6P2M8 whole entry, the tested form may be a part): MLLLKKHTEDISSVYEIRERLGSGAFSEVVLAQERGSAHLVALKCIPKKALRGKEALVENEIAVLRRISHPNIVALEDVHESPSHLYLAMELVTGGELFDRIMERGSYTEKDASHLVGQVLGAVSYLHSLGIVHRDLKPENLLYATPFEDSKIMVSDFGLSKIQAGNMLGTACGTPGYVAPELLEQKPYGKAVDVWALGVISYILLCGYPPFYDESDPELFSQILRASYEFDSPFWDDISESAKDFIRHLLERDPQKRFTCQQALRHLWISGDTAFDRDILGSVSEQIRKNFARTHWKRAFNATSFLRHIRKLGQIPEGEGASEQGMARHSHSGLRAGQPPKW
Chain of 5'-AMP-activated protein kinase catalytic subunit alpha-1 (Homo sapiens) (Q13131 whole entry, looked up, the tested form may be a part): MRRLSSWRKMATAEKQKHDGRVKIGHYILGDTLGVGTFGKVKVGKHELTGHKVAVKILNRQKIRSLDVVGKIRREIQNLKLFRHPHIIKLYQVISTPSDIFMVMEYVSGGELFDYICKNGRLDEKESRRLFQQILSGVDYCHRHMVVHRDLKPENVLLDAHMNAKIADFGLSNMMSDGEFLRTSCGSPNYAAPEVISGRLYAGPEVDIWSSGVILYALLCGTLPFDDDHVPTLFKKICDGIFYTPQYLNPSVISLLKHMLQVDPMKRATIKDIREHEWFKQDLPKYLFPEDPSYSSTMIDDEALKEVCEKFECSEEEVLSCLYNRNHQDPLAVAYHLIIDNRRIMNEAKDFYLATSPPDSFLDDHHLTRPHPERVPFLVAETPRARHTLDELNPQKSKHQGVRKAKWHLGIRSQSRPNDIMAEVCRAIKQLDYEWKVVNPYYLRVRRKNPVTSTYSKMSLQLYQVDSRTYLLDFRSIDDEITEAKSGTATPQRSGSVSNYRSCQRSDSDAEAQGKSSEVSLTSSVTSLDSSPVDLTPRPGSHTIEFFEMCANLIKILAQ
Chain of Ribosomal protein S6 kinase alpha-4 (Homo sapiens) (O75676 whole entry, looked up, the tested form may be a part): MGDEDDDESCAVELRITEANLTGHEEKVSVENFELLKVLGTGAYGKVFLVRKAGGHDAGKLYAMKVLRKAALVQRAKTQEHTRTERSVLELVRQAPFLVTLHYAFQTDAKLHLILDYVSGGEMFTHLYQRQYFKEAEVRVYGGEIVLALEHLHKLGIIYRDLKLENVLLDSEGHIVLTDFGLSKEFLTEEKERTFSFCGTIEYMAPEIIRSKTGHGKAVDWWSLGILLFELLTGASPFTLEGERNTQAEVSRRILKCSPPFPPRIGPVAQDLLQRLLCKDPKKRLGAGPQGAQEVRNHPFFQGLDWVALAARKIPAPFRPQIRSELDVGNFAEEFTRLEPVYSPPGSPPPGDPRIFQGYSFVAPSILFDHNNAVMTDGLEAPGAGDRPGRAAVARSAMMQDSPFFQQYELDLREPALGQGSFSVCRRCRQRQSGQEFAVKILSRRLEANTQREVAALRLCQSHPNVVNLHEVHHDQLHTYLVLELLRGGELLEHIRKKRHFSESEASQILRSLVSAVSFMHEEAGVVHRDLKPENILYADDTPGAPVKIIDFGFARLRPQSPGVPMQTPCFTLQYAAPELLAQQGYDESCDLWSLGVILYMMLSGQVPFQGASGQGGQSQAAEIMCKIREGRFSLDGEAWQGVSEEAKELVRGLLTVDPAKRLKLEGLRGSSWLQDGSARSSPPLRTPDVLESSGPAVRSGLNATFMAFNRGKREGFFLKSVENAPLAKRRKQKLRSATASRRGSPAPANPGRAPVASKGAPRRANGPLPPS
Chain of Phosphatidylinositol 5-phosphate 4-kinase type-2 beta (Homo sapiens) (P78356 whole entry, the tested form may be a part): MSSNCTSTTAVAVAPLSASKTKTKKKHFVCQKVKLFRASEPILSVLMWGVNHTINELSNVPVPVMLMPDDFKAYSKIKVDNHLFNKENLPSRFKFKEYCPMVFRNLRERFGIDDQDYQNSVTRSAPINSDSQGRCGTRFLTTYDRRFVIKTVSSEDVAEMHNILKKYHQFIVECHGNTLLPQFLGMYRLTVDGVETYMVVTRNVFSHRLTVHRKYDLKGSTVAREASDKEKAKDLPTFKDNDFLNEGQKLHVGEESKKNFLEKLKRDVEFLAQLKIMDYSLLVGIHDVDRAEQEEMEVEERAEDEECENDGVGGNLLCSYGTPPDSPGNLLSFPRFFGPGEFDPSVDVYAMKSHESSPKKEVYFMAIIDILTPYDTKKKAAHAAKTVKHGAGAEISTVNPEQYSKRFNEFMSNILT

Structure (SMILES) | Activity [1] [%] | Activity [2] [%] | Activity [3] [%] | Activity [4] [%] | Activity [5] [%] | Activity [6] [%] | Activity [7] [%] | Activity [8] [%] | Activity [9] [%] | Activity [10] [%] | Activity (Aurora kinase B) [%] | Activity [11] [%] | Activity [12] [%] | Activity [13] [%] | Activity [14] [%] | Activity [15] [%] | Activity [16] [%] | Activity [17] [%] | Activity [18] [%] | Activity [19] [%] | also measured
CCC(=O)Nc1ccc(C(=O)Nc2ccc(Nc3ncc4c(n3)N(C)c3ccc(C)cc3C(=O)N4C)cc2)cc1 | 99 | 45 | 95 | 78 | 94 | 85 | 100 | 94 | 64 | 74 | 1.9 | 93 | 95 | 72 | 88 | 100 | 68 | 73 | 70 | 1.3 | Activity [20]: 76%; Activity [21]: 100%; Activity [22]: 69%; Activity [23]: 94%; Activity [24]: 83%
C=CC(=O)Nc1ccc(C(=O)Nc2ccc(Nc3ncc4c(n3)N(C)c3ccc(C)cc3C(=O)N4C)cc2)cc1 | 94 | 100 | 83 | 76 | 96 | 82 | 100 | 96 | 70 | 94 | 1.8 | 85 | 100 | 85 | 100 | 99 | 100 | 96 | 100 | 49 | Activity [20]: 86%; Activity [21]: 77%; Activity [22]: 83%; Activity [23]: 83%; Activity [24]: 91%

— ChEMBL document CHEMBL4184148 (Bioorg Med Chem Lett, 2017)
